Source: ChEMBL document CHEMBL2424634, “Synthesis and SAR studies of 5-(pyridin-4-yl)-1,3,4-thiadiazol-2-amine derivatives as potent inhibitors of Bloom helicase” (Bioorg Med Chem Lett, 2013)
In brackets after ≈: the same amount, converted by molar mass. Activity calls are given as the source filed them. The calls are words filed in the database; no cut-off is given here.

Assays:
[1] = molecular target: Bifunctional 3'-5' exonuclease/ATP-dependent helicase WRN (Homo sapiens, UniProt Q14191); assay: Inhibition of WRN (unknown origin) by gel-based DNA unwinding assay
Bifunctional 3'-5' exonuclease/ATP-dependent helicase WRN, sequence (Q14191 whole entry): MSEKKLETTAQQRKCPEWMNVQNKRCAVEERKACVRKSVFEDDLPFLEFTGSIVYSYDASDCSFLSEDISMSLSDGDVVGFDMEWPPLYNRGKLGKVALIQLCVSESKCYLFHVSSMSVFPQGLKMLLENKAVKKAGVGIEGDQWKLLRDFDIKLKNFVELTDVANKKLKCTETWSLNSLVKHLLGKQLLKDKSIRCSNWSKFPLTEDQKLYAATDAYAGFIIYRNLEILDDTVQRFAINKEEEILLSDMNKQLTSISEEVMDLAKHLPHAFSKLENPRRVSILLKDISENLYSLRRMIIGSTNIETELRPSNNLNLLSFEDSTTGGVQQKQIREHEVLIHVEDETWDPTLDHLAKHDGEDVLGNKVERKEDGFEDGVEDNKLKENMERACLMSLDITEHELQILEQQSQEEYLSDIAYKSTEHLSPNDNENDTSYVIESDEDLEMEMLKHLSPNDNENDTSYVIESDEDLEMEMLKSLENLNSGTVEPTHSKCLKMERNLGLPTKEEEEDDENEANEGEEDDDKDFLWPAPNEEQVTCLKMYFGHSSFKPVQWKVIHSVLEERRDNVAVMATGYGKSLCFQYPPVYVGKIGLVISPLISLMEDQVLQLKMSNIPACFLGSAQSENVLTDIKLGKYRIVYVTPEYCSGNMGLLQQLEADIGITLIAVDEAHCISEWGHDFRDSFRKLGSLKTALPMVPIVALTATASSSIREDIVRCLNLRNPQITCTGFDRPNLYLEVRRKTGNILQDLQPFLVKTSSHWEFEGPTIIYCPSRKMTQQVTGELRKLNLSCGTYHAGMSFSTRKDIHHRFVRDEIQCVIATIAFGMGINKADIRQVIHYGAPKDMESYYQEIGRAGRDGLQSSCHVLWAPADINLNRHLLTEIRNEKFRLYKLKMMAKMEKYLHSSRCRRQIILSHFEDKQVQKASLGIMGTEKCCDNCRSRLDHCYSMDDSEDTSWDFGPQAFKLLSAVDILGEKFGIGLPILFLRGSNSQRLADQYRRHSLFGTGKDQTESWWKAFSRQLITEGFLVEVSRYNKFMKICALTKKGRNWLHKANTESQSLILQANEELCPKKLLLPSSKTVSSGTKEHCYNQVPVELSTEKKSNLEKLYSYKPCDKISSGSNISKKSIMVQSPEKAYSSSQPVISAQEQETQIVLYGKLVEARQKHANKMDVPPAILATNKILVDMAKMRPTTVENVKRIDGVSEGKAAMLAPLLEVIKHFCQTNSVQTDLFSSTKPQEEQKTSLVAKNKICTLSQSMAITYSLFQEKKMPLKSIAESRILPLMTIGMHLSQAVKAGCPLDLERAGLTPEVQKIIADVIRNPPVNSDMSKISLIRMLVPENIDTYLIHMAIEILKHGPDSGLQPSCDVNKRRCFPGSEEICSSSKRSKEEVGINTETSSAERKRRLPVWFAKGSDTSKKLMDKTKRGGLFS

[2] = molecular target: T1, RecQ-like DNA helicase BLM (Homo sapiens, UniProt P54132); assay: Inhibition of BLM (unknown origin) by gel-based DNA unwinding assay
T1 sequence (P54132 whole entry): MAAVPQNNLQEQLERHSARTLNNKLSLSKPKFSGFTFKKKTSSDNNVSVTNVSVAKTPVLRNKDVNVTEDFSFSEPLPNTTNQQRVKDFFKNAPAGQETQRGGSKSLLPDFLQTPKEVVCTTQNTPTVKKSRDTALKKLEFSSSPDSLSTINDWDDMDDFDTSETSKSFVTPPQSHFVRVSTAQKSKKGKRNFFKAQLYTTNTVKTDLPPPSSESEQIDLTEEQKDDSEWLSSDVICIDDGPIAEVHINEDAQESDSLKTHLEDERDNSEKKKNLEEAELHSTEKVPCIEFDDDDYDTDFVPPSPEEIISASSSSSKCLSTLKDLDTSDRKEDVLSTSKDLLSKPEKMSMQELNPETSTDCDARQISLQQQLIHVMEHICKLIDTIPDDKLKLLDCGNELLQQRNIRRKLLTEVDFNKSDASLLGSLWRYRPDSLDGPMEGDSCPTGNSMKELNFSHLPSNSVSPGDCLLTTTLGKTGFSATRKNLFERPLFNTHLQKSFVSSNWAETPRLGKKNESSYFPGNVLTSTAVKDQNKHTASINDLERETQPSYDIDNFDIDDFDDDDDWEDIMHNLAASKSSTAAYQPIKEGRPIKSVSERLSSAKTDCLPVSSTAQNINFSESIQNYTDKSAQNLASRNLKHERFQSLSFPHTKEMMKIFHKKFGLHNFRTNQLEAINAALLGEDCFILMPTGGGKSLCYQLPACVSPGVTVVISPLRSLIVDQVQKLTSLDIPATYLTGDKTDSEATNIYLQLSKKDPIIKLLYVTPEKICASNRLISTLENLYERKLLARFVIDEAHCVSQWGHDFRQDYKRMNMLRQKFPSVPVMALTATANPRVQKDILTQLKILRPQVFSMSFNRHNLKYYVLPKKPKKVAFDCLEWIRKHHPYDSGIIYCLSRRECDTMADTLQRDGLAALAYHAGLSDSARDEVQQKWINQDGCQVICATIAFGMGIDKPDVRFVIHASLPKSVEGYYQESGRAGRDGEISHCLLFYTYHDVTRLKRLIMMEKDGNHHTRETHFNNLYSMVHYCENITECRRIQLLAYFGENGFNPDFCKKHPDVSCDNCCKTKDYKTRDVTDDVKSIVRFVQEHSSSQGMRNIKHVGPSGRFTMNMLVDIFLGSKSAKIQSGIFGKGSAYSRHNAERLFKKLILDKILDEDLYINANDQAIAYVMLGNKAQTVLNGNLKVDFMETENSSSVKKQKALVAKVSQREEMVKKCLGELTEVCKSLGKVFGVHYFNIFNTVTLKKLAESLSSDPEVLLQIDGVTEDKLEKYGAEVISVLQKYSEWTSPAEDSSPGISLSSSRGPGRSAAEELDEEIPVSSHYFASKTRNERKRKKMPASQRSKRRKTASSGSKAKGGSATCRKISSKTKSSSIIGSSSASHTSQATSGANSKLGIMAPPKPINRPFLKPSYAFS

[3] = molecular target: T2, ATP-dependent DNA helicase Q1 (Homo sapiens, UniProt P46063); assay: Inhibition of RECQ1 (unknown origin) by gel-based DNA unwinding assay
T2 sequence (P46063 whole entry): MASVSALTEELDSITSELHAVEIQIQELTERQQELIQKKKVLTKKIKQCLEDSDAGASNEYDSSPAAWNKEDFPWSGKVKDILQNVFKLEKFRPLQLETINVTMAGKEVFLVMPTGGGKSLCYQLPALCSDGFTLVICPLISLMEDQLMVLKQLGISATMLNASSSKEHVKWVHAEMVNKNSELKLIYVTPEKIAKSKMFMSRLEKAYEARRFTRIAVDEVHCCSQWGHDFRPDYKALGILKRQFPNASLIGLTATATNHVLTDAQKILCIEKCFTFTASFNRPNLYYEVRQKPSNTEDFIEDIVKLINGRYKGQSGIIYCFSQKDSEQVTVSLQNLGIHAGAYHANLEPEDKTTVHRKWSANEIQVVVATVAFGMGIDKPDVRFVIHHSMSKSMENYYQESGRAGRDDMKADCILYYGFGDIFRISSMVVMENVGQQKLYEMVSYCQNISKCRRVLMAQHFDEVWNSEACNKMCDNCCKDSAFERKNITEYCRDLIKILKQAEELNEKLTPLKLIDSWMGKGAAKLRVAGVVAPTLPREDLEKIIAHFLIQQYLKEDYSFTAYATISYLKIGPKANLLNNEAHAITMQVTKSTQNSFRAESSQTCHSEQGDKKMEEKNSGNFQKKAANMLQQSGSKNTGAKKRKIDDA

Homo sapiens [4] = species on record: Homo sapiens; assay: Selectivity ratio of IC50 for WRN (unknown origin) to IC50 for BLM (unknown origin)
[5] = Metabolic stability of the compound in mouse plasma assessed as compound remaining after 5 hrs; format: ADME, cell-free; settings: read-out: Stability
Liver = assay: Half life in mouse liver microsomes in presence of NADPH; format: ADME, Microsome
[6] = molecular target: T1, RecQ-like DNA helicase BLM; assay: Displacement of TAMRA-labeled oligonucleotide from BLM (unknown origin)
[7] = molecular target: T1, RecQ-like DNA helicase BLM; assay: Inhibition of BLM in human PSNF5 cells assessed as increase of sister chromatid exchange at 1 to 5 uM; format: cell-based
In short: (§1)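 Used an isogenic pair of cell lines derived from GM08505 Bloom syndrome cells: PSNF5 (expresses BLM) and PSNG13 (lacks BLM). Cells were treated across a dose range and sister chromatid exchange frequency was scored.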

[8] = molecular target: T1, RecQ-like DNA helicase BLM; assay: Inhibition of BLM (unknown origin) binding to single-stranded DNA by fluorescence polarization analysis
[9] = Kinetic solubility of the compound in PBS buffer at pH 7.4; format: physicochemical; settings: read-out: Kinetic_solubility
In short: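 Kinetic solubility in PBS, pH 7.4, determined by chemiluminescent nitrogen detection (CLND) and by UV-Vis detection.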

[10] = molecular target: T1, RecQ-like DNA helicase BLM; assay: Non-competitive inhibition of BLM (unknown origin) using ATP by Lineweaver-Burk double reciprocal plot analysis
Homo sapiens [11] = species on record: Homo sapiens; assay: Increase of sister chromatid exchange in human BLM-deficient PSNG13 cells at 1 to 5 uM; format: functional; in short: as §1

Row | Compound | IC50 ([2]; read-out: IC50) | IC50 [2] | also measured
1 | N#Cc1cc(NC(=O)Nc2nnc(-c3ccncc3)s2)ccc1F | 0.3 µM | – | IC50 [1]: 2.2 µM; IC50 [3]: > 50 µM; Ratio IC50 (Homo sapiens [4]): 7.3
2 | N#Cc1cc(NC(=O)Nc2nnc(-c3ccncc3)s2)ccc1Cl | 0.1 µM | – | IC50 [1]: 1.6 µM; Ratio IC50 (Homo sapiens [4]): 16
3 | O=C(Nc1ccc(Br)cc1)Nc1nnc(-c2ccncc2)s1 | 12.6 µM | – | –
4 | O=C(Nc1ccc(Cl)c(C(F)(F)F)c1)Nc1nnc(-c2ccncc2)s1 | 7.1 µM | – | –
5 | Cc1cc(NC(=O)Nc2nnc(-c3ccncc3)s2)ccc1C#N | 3.2 µM | – | –
6 | Nc1cc(NC(=O)Nc2nnc(-c3ccncc3)s2)ccc1Cl | 11.2 µM | – | –
7 | N#Cc1cccc(NC(=O)Nc2nnc(-c3ccncc3)s2)c1 | 8.9 µM | – | –
8 | O=C(Nc1ccc(-c2cn[nH]c2)c(C(F)(F)F)c1)Nc1nnc(-c2ccncc2)s1 | 14.2 µM | – | –
9 | N#Cc1cc(NC(=O)Nc2nnc(-c3ccncc3)s2)ccc1-c1ccc[nH]1 | 1.8 µM | – | –
10 | O=c1c(Nc2ccc(Cl)c(Cl)c2)c(Nc2nnc(-c3ccncc3)s2)c1=O | 4.3 µM | – | –
11 | N#C/N=C(/Nc1ccc(F)c(C(F)(F)F)c1)Nc1nnc(-c2ccncc2)s1 | – | Not Active | –
12 | N#Cc1ccc(NC(=O)Nc2nnc(-c3ccncc3)s2)cc1Cl | 1.6 µM | – | –
13 | O=S(=O)(Cc1ccc(Cl)c(Cl)c1)Nc1nnc(-c2ccncc2)s1 | – | Not Active | –
14 | O=C(Nc1ccc(F)cc1)Nc1nnc(-c2ccncc2)s1 | 14.1 µM | – | –
15 | O=C(Nc1ccc(Cl)cc1)Nc1nnc(-c2ccncc2)s1 | 40 µM | – | –
16 | N#Cc1ccc(NC(=O)Nc2nnc(-c3ccncc3)s2)cc1Br | 0.91 µM | – | –
17 | Nc1ccc(NC(=O)Nc2nnc(-c3ccncc3)s2)cc1C(F)(F)F | 40 µM | – | –
18 | O=C(Nc1ccc(-n2cncn2)c(C(F)(F)F)c1)Nc1nnc(-c2ccncc2)s1 | 36 µM | – | –
19 | Cc1cc(NC(=O)Nc2nnc(-c3ccncc3)s2)ccc1-c1cn[nH]c1 | 16.8 µM | – | –
20 | Cc1cc(NC(=O)Nc2nnc(-c3ccncc3)s2)ccc1Br | 13.4 µM | – | –

Row | Compound | IC50 ([2]; read-out: IC50) | IC50 [2] | also measured
21 | O=C(Nc1ccc(Br)c(Br)c1)Nc1nnc(-c2ccncc2)s1 | 2.1 µM | – | IC50 [1]: 2.9 µM; Ratio IC50 (Homo sapiens [4]): 1.4
22 | NC(=Nc1ccc(Cl)c(Cl)c1)Nc1nnc(-c2ccncc2)s1 | 14.1 µM | – | –
23 | N#Cc1cc(NC(=O)Nc2nnc(-c3ccncc3)s2)ccc1Br | 0.11 µM | – | IC50 [1]: 1.1 µM; IC50 [3]: > 50 µM; Ratio IC50 (Homo sapiens [4]): 10
24 | O=C(Nc1ccc(-n2ccnc2)c(F)c1)Nc1nnc(-c2ccncc2)s1 | 10 µM | – | –
25 | O=C(Cc1ccc2ccccc2c1)Nc1nnc(-c2ccncc2)s1 | – | Not Active | –
26 | O=C(Nc1ccc(Cl)c(Cl)c1)Nc1nnc(-c2ccccc2)s1 | – | Not Active | –
27 | O=C(Nc1ccc(Cl)c([N+](=O)[O-])c1)Nc1nnc(-c2ccncc2)s1 | 1.3 µM | – | –
28 | N#Cc1cc(NC(=O)Nc2nnc(-c3ccncc3)s2)ccc1-c1cn[nH]c1 | 1.1 µM | – | remaining at 5 h [5]: 100%; t1/2 (Liver): > 1.33 h; inhibition [6]: Active; inhibition [7]: Dose-dependent effect; IC50 [1]: 7.1 µM; inhibition [8]: Dose-dependent effect; IC50 [3]: > 50 µM; solubility kinetic [9]: 10 µM (≈ 3.88 µg/mL); Ratio IC50 (Homo sapiens [4]): 6.5; inhibition [10]: Active; Activity (Homo sapiens [11]): inactive
29 | O=C(Nc1nnc(-c2ccncc2)s1)Oc1ccc2ccccc2c1 | – | Not Active | –
30 | O=C(Nc1ccc(F)c(C(F)(F)F)c1)Nc1nnc(-c2ccncc2)s1 | – | – | remaining at 5 h [5]: 100%; t1/2 (Liver): > 1.33 h; IC50 [1]: 2.7 µM; IC50 [3]: > 50 µM; solubility kinetic [9]: 1 µM (≈ 0.383 µg/mL)
31 | O=C(Nc1ccc(Cl)c(Cl)c1)Nc1nnc(-c2ccccn2)s1 | – | Not Active | –
32 | CN(C(=O)Nc1ccc2ccccc2c1)c1nnc(-c2ccncc2)s1 | – | Not Active | –
33 | Cc1cc(NC(=O)Nc2nnc(-c3ccncc3)s2)ccc1Cl | 7.9 µM | – | –
34 | O=C(Nc1ccc(F)c(F)c1)Nc1nnc(-c2ccncc2)s1 | 8.9 µM | – | –
35 | O=C(Nc1ccc(Cl)c(Cl)c1)Nc1nnc(C2CCCCC2)s1 | – | Not Active | –
36 | O=C(Nc1ccccc1)Nc1nnc(-c2ccncc2)s1 | – | Not Active | –
37 | N#Cc1ccc(NC(=O)Nc2nnc(-c3ccncc3)s2)cc1 | 7.9 µM | – | –
38 | Cc1cc(NC(=O)Nc2nnc(-c3ccncc3)s2)ccc1F | 15.8 µM | – | –
39 | N#Cc1ccc(NC(=O)Nc2nnc(-c3ccncc3)s2)cc1C(F)(F)F | 5.6 µM | – | –
40 | O=C(Nc1ccc(-n2cncn2)c(F)c1)Nc1nnc(-c2ccncc2)s1 | 14.1 µM | – | –

Now from value to molecule, other results behind:

Row | IC50 ([2]; read-out: IC50) | IC50 [2] | Compound | also measured
41 | 3.5 µM | – | O=C(Nc1ccc(Cl)c(Cl)c1)Nc1nnc(-c2cccnc2)s1 | –
42 | – | Not Active | O=C(Nc1ccc(Cl)c(Cl)c1)Nc1ccc(-c2ccncc2)s1 | –
43 | – | Not Active | O=C(Nc1ccc(Cl)c(Cl)c1)Nc1ncc(-c2ccncc2)s1 | –
44 | – | Not Active | O=C(Nc1ccc(Cl)c(Cl)c1)N1CCC(c2ccncc2)C1 (stereo not given) | –
45 | 1.4 µM | – | O=C(Nc1ccc(Cl)c(Cl)c1)Nc1nnc(-c2ccncc2)s1 | IC50 [1]: 3.4 µM; IC50 [3]: > 50 µM; Ratio IC50 (Homo sapiens [4]): 2.4
46 | 4 µM | – | O=C(Nc1ccc(Cl)c(Cl)c1)Nc1cccc(-c2ccncc2)n1 | –
47 | – | Not Active | O=C(Nc1ccc(Cl)c(Cl)c1)Nc1nnc(-c2ccncc2)o1 | –
48 | – | Not Active | O=C(Nc1ccc(Cl)c(Cl)c1)NC1CCN(c2ccncc2)CC1 | –
49 | – | Not Active | O=C(Nc1ccc(Cl)c(Cl)c1)Nc1nnc(N2CCNCC2)s1 | –
50 | 4 µM | – | S=C(Nc1ccc(Cl)c(Cl)c1)Nc1nnc(-c2ccncc2)s1 | –
51 | – | Not Active | O=C(Nc1ccc(Cl)c(Cl)c1)Nc1nnc(NC2CCNCC2)s1 | –
52 | 49 µM | – | Nc1ccc(-c2nnc(NC(=O)Nc3ccc(Cl)c(Cl)c3)s2)cc1 | –
53 | – | Not Active | O=C(Nc1ccc(Cl)c(Cl)c1)N1CCN(c2ccncc2)CC1 | –
54 | 28.1 µM | – | O=C(Nc1ccc(Cl)c(Cl)c1)Nc1nc(-c2ccncc2)cs1 | –
55 | – | Not Active | O=C(Nc1ccc(Cl)c(Cl)c1)Nc1ccnc(-c2ccncc2)n1 | –
56 | – | Not Active | O=C(Nc1ccc(Cl)c(Cl)c1)Nc1cc(-c2ccncc2)n[nH]1 | –
57 | – | Not Active | CN1CCN(c2nnc(NC(=O)Nc3ccc(Cl)c(Cl)c3)s2)CC1 | –
